Results from PMC5591795 (Clinical Pharmacokinetics, 2017).
Like-named read-outs stand apart in the source and are kept apart here. Numbered stars: 1 amine (or outer) side, 2 acyl side, 3 side chain; on linkers, the order of the positions; unused ones are H or OH. Bridge positions count the residues as written; N and C are the ends. Square brackets hold non-standard residues; d marks the D form. Peptide text beside a SMILES is read from it. * marks the point of attachment. hTyr(3S-OH,4S-OH,3'-OSO3H) = N[C@H](C(=O)O)[C@H](O)[C@@H](O)c1ccc(O)c(OS(=O)(=O)O)c1; Orn(4R-OH,5R-OH) = O=C([C@H](C[C@@H](O)[C@@H](O)N[*:3])N[*:1])[*:2]; Pro(3S-OH,4S-Me) = C[C@H]1CN[C@H](C(=O)O)[C@H]1O; X1 = CCCCCOc1ccc(-c2cc(-c3ccc(C(=O)*)cc3)no2)cc1; Gln(3R-OH) = NC(=O)C[C@@H](O)[C@H](N)C(=O)O; Hyp = O=C(O)[C@@H]1C[C@@H](O)CN1

What was measured:
[1] = cited from earlier work
[2] = Population pharmacokinetic model of micafungin in ICU patients; assay type: in vivo; conditions: human, plasma, iv, 100 mg
Procedure, shortened: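 ICU adults (n = 20; suspected or proven fungal infection) received 100 mg QD IV over ~1 h. Plasma was sampled on day 3 (±1) pre-dose and 0.5–24 h post start infusion, on day 7 (±1) in six samples to 24 h, and as daily troughs. Drug was measured by UPLC-fluorescence. The model was fitted by FOCE with interaction, with IOV on CL and V and albumin, CVVH and SOFA tested as covariates.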

[3] = cited from earlier work; remark: listed apart in the source
[4] = cited from earlier work; remark: listed apart in the source
[5] = statement without reference; cited from earlier work

For caspofungin, the “CL and V in critically ill patients compared with healthy volunteers” value [1] is listed as “identical”.
In the case of `CCCCCOc1ccc(-c2cc(-c3ccc(C(=O)N[C@H]4C[C@@H](O)[C@@H](O)NC(=O)[C@@H]5[C@@H](O)[C@@H](C)CN5C(=O)[C@H]([C@H](O)CC(N)=O)NC(=O)[C@H]([C@H](O)[C@@H](O)c5ccc(O)c(OS(=O)(=O)O)c5)NC(=O)[C@@H]5C[C@@H](O)CN5C(=O)[C@H]([C@@H](C)O)NC4=O)cc3)no2)cc1` [micafungin] (X1-[Orn(4R-OH,5R-OH)]T[Hyp][hTyr(3S-OH,4S-OH,3'-OSO3H)][Gln(3R-OH)][Pro(3S-OH,4S-Me)]; lactam 1-C), the Vd [2] is given as 21.2 L, the metabolism [1] is given as “only a small fraction is metabolised” and the CL ([1]; healthy volunteers) is given as 0.55 L/h. For the same molecule, the “V (V 1 and V 2 together)” value ([1]; healthy volunteers) was 13.9 L, the solubility in water [3] was “freely soluble in water” and the tolerability ([4]; doses of 8 mg/kg) was “well tolerated”. For the same molecule, the tolerability ([4]; therapy with 150–200 mg QD) was “well tolerated” and the protein binding [5] was “highly protein bound”.
For Anidulafungin, the “V in critically ill patients compared with healthy volunteers” value [1] is listed as “equal”.
